Results taken from ChEMBL document CHEMBL1687824, “Overexpression of patA and patB, which encode ABC transporters, is associated with fluoroquinolone resistance in clinical isolates of Streptococcus pneumoniae” (2011).
In brackets after ≈: the same amount, converted by molar mass.

Experiments:
Assay type in all cases: functional
Streptococcus pneumoniae [1] = assay: Antibacterial activity against Streptococcus pneumoniae M50A overexpressing patA, patB and inactivated patA with single mutation by standardized agar doubling dilution method in presence of 50 uM sodium orthovanadate efflux pump inhibitor
How it was run: (§1)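 MICs were determined by BSAC agar doubling dilution in the presence of sodium orthovanadate at 50 μM. Cultures were grown in BHI broth for 24 h at 37°C in 5% CO2, with R6 as control. Synergy was defined as an MIC reduction of ≥2 dilutions with the inhibitor present.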

Streptococcus pneumoniae [2] = assay: Antibacterial activity against Streptococcus pneumoniae M314 overexpressing patA, patB and inactivated patA with single mutation by standardized agar doubling dilution method in presence of 20 ug/ml reserpine efflux pump inhibitor
How it was run: (§2)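 MICs determined by BSAC standardized agar doubling dilution. Strains were grown in brain heart infusion broth for 24 h at 37°C in 5% CO2. Inhibitor arms had reserpine at 20 μg/ml or sodium orthovanadate at 50 μM in the agar. Mutants were made by transforming magellan2 insertion amplimers into clinical isolates and selecting on spectinomycin 100 mg/liter, with a no-DNA spontaneous-mutation control.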

Streptococcus pneumoniae [3] = assay: Antibacterial activity against Streptococcus pneumoniae M87A overexpressing patA, patB and inactivated patA with single mutation by standardized agar doubling dilution method in presence of 50 uM sodium orthovanadate efflux pump inhibitor; how it was run: as §1
Streptococcus pneumoniae [4] = assay: Antibacterial activity against fluoroquinolone, dye-susceptible Streptococcus pneumoniae by standardized agar doubling dilution method in presence of 50 uM sodium orthovanadate efflux pump inhibitor
How it was run: (§3)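 MIC by agar doubling dilution following BSAC guidelines. Strains grown in brain heart infusion broth 24 h at 37°C in 5% CO2. Where an efflux pump inhibitor applies, MIC redetermined with reserpine at 20 μg/ml or sodium orthovanadate at 50 μM. Synergy taken as a fall in MIC of ≥2 dilutions with inhibitor present. Dye resistance defined relative to R6 (both dyes ≥2 dilutions higher).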

Streptococcus pneumoniae [5] = assay: Antibacterial activity against Streptococcus pneumoniae M46A overexpressing patA, patB and inactivated patA with single mutation by standardized agar doubling dilution method in presence of 20 ug/ml reserpine efflux pump inhibitor
How it was run: (§4)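 MICs were determined by BSAC agar doubling dilution in the presence of reserpine at 20 μg/ml. Strains were grown in BHI broth for 24 h at 37°C in 5% CO2, with R6 as control. Synergy was defined as an MIC drop of ≥2 dilutions with the inhibitor.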

Streptococcus pneumoniae [6] = assay: Antibacterial activity against Streptococcus pneumoniae M87A overexpressing patA, patB and inactivated patA with single mutation by standardized agar doubling dilution method in presence of 20 ug/ml reserpine efflux pump inhibitor; how it was run: as §4
Streptococcus pneumoniae [7] = assay: Antibacterial activity against Streptococcus pneumoniae M303 overexpressing patA, patB and inactivated patA with single mutation by standardized agar doubling dilution method; how it was run: as §2
Streptococcus pneumoniae [8] = assay: Antibacterial activity against Streptococcus pneumoniae M305 overexpressing patA, patB and inactivated patB with single mutation by standardized agar doubling dilution method; how it was run: as §2
Streptococcus pneumoniae [9] = assay: Antibacterial activity against Streptococcus pneumoniae M298 overexpressing patA, patB and inactivated patA with single mutation by standardized agar doubling dilution method in presence of 50 uM sodium orthovanadate efflux pump inhibitor; how it was run: as §2
Streptococcus pneumoniae [10] = assay: Antibacterial activity against fluoroquinolone, dye-resistant Streptococcus pneumoniae M297 overexpressing patA, patB by standardized agar doubling dilution method in presence of 20 ug/ml reserpine efflux pump inhibitor; how it was run: as §3
Streptococcus pneumoniae [11] = assay: Antibacterial activity against Streptococcus pneumoniae M55B overexpressing patA, patB and inactivated patB with single mutation by standardized agar doubling dilution method in presence of 20 ug/ml reserpine efflux pump inhibitor; how it was run: as §4
Streptococcus pneumoniae [12] = assay: Antibacterial activity against fluoroquinolone-resistant Streptococcus pneumoniae by standardized agar doubling dilution method in presence of 50 uM sodium orthovanadate efflux pump inhibitor; how it was run: as §3
Streptococcus pneumoniae [13] = assay: Antibacterial activity against Streptococcus pneumoniae M304 overexpressing patA, patB and inactivated patA with single mutation by standardized agar doubling dilution method in presence of 50 uM sodium orthovanadate efflux pump inhibitor; how it was run: as §2
Streptococcus pneumoniae [14] = assay: Antibacterial activity against Streptococcus pneumoniae M311B overexpressing patA, patB and inactivated patB with single mutation by standardized agar doubling dilution method; how it was run: as §2
Streptococcus pneumoniae [15] = assay: Antibacterial activity against fluoroquinolone-resistant Streptococcus pneumoniae M97 FQ-R overexpressing patA, patB by standardized agar doubling dilution method in presence of 20 ug/ml reserpine efflux pump inhibitor
How it was run: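 MIC by agar doubling dilution per BSAC guidelines; strains pregrown in brain heart infusion broth 24 h, 37°C, 5% CO2. MICs measured alone and with efflux pump inhibitors reserpine (20 μg/ml) or sodium orthovanadate (50 μM); synergy defined as ≥2-dilution MIC reduction in presence of inhibitor.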

Streptococcus pneumoniae [16] = assay: Antibacterial activity against Streptococcus pneumoniae M317 overexpressing patA, patB and inactivated patB with single mutation by standardized agar doubling dilution method in presence of 50 uM sodium orthovanadate efflux pump inhibitor; how it was run: as §1
Streptococcus pneumoniae [17] = assay: Antibacterial activity against fluoroquinolone, dye-resistant Streptococcus pneumoniae M42 overexpressing patA, patB by standardized agar doubling dilution method; how it was run: as §3
Streptococcus pneumoniae [18] = assay: Antibacterial activity against Streptococcus pneumoniae M306 overexpressing patA, patB and inactivated patB with single mutation by standardized agar doubling dilution method in presence of 20 ug/ml reserpine efflux pump inhibitor; how it was run: as §2
Streptococcus pneumoniae [19] = assay: Antibacterial activity against Streptococcus pneumoniae M309 overexpressing patA, patB and inactivated patB with single mutation by standardized agar doubling dilution method in presence of 20 ug/ml reserpine efflux pump inhibitor; how it was run: as §2
Streptococcus pneumoniae [20] = assay: Antibacterial activity against Streptococcus pneumoniae M316 overexpressing patA, patB and inactivated patA with single mutation by standardized agar doubling dilution method
How it was run: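 MICs were determined by agar doubling dilution following BSAC guidelines, with no efflux inhibitor. Strains were grown in brain heart infusion broth for 24 h at 37°C in 5% CO2. Species identity was confirmed by Gram stain, optochin sensitivity and capsule test. Control strain R6 was tested alongside.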

Streptococcus pneumoniae [21] = assay: Antibacterial activity against Streptococcus pneumoniae M316 overexpressing patA, patB and inactivated patA with single mutation by standardized agar doubling dilution method in presence of 50 uM sodium orthovanadate efflux pump inhibitor; how it was run: as §1
Streptococcus pneumoniae [22] = assay: Antibacterial activity against Streptococcus pneumoniae M307 overexpressing patA, patB and inactivated patB with single mutation by standardized agar doubling dilution method in presence of 20 ug/ml reserpine efflux pump inhibitor; how it was run: as §2
Streptococcus pneumoniae [23] = assay: Antibacterial activity against fluoroquinolone, dye-resistant Streptococcus pneumoniae M45 overexpressing patA, patB by standardized agar doubling dilution method in presence of 50 uM sodium orthovanadate efflux pump inhibitor; how it was run: as §3
Streptococcus pneumoniae [24] = assay: Antibacterial activity against Streptococcus pneumoniae M314 overexpressing patA, patB and inactivated patA with single mutation by standardized agar doubling dilution method in presence of 50 uM sodium orthovanadate efflux pump inhibitor; how it was run: as §2
Streptococcus pneumoniae [25] = assay: Antibacterial activity against fluoroquinolone-resistant Streptococcus pneumoniae M98 FQ-R overexpressing patA, patB by standardized agar doubling dilution method
How it was run: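 Clinical S. pneumoniae isolates grown in BHI broth 24 h at 37°C in 5% CO2. MICs by agar doubling dilution per BSAC guidelines, alone or with efflux inhibitor reserpine (20 μg/ml) or sodium orthovanadate (50 μM). Synergy defined as ≥2-dilution MIC reduction in presence of inhibitor.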

Streptococcus pneumoniae [26] = assay: Antibacterial activity against Streptococcus pneumoniae M311B overexpressing patA, patB and inactivated patB with single mutation by standardized agar doubling dilution method in presence of 50 uM sodium orthovanadate efflux pump inhibitor; how it was run: as §2

SMILES | MIC (Streptococcus pneumoniae [1]) [µg/mL] | MIC (Streptococcus pneumoniae [2]) [µg/mL] | MIC (Streptococcus pneumoniae [3]) [µg/mL] | MIC90 (Streptococcus pneumoniae [4]) [µg/mL] | MIC (Streptococcus pneumoniae [5]) [µg/mL] | MIC (Streptococcus pneumoniae [6]) [µg/mL] | MIC (Streptococcus pneumoniae [7]) [µg/mL] | MIC (Streptococcus pneumoniae [8]) [µg/mL] | MIC (Streptococcus pneumoniae [9]) [µg/mL] | MIC (Streptococcus pneumoniae [10]) [µg/mL] | MIC (Streptococcus pneumoniae [11]) [µg/mL] | MIC90 (Streptococcus pneumoniae [12]) [µg/mL] | MIC (Streptococcus pneumoniae [13]) [µg/mL] | MIC (Streptococcus pneumoniae [14]) [µg/mL] | MIC (Streptococcus pneumoniae [15]) [µg/mL] | MIC (Streptococcus pneumoniae [16]) [µg/mL] | MIC (Streptococcus pneumoniae [17]) [µg/mL] | MIC (Streptococcus pneumoniae [18]) [µg/mL] | MIC (Streptococcus pneumoniae [19]) [µg/mL] | MIC (Streptococcus pneumoniae [20]) [µg/mL] | also measured
CC[n+]1c(-c2ccccc2)c2cc(N)ccc2c2ccc(N)cc21.[Br-] [HOMIDIUM BROMIDE] | 0.5 | 0.5 | 0.5 | 0.25 | 0.5 | 0.5 | 1 | 0.5 | 0.5 | 0.5 | 0.5 | 0.5 | 0.25 | 0.5 | 0.5 | 0.5 | 8 | 0.5 | 0.5 | 0.25 | MIC (Streptococcus pneumoniae [21]): 0.5 µg/mL; MIC (Streptococcus pneumoniae [22]): 0.5 µg/mL; MIC (Streptococcus pneumoniae [23]): 1 µg/mL; MIC (Streptococcus pneumoniae [24]): 0.5 µg/mL; MIC (Streptococcus pneumoniae [25]): 4 µg/mL; MIC (Streptococcus pneumoniae [26]): 8 µg/mL
O=C(O)c1cn(C2CC2)c2cc(N3CCNCC3)c(F)cc2c1=O [CIPROFLOXACIN] | 4 | 8 | 8 | 0.5 | 0.12 | 8 | 2 (≈ 6.04 µM) | 8 (≈ 24.1 µM) | 8 | 2 | 2 | 2 | 2 | 8 (≈ 24.1 µM) | 4 | 8 | 64 (≈ 193 µM) | 4 | 1 | 8 (≈ 24.1 µM) | MIC (Streptococcus pneumoniae [21]): 8 µg/mL; MIC (Streptococcus pneumoniae [22]): 8 µg/mL; MIC (Streptococcus pneumoniae [23]): 1 µg/mL; MIC (Streptococcus pneumoniae [24]): 8 µg/mL; MIC (Streptococcus pneumoniae [25]): 32 µg/mL (≈ 96.6 µM); MIC (Streptococcus pneumoniae [26]): 4 µg/mL
